Experiment [1] has as its target T1, Acyl-protein thioesterase 1 (Homo sapiens, UniProt O75608). In words: Inhibition of human APT1. The essentials:
(§1)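 Potency and selectivity were measured by gel-based competitive ABPP. The enzyme source was preincubated with inhibitor, then labeled with a fluorophosphonate activity-based probe. Residual active-site labeling was visualized in-gel.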

For experiment [2], the target named is T2, Acyl-protein thioesterase 2 (Homo sapiens, UniProt O95372). In words: Inhibition of human APT2. The method in brief:
as §1

For experiment [3], the target named is T3, sn-1-specific diacylglycerol lipase ABHD11 (Homo sapiens, UniProt Q8NFV4).
T3 sequence (Q8NFV4 whole entry): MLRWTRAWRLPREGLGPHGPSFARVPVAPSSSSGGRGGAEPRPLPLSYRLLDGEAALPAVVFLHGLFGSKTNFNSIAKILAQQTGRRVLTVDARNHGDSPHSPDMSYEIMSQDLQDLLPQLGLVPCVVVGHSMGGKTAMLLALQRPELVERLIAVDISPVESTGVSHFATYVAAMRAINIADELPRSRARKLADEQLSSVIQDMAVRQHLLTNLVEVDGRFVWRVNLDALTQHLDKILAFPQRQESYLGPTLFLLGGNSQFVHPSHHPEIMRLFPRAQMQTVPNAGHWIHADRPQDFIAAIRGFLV
Put plainly: Inhibition of ABHD11 (unknown origin). The method in brief: as §1

The target in experiment [4] is T2, Acyl-protein thioesterase 2. Put plainly: Inhibition of APT2 (unknown origin).
Experiment [5] deals with T1, Acyl-protein thioesterase 1. In words: Inhibition of APT1 (unknown origin).
Experiment [6] concerns the target T2, Acyl-protein thioesterase 2. Put plainly: Inhibition of APT2 (unknown origin) by FluPol-ABPP assay. The method in brief:
(§2)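 Fluorescence polarization competitive ABPP (FluoPol-ABPP) in high-throughput format. Recombinant human APT enzyme was preincubated with candidate inhibitor at 10 µM. FP-TAMRA was then added for a short, time-dependent reaction under non-equilibrium conditions. Read-out was the polarization signal of probe labeling of the active site.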

Experiment [7] addresses T1, Acyl-protein thioesterase 1. In words: Inhibition of APT1 (unknown origin) by FluPol-ABPP assay. The method in brief: as §2
Experiment [8] can be described thus: Inhibition of Toxoplasma gondii ASH1. The method in brief:
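The Toxoplasma gondii APT homologue TgASH1 was assayed by competitive ABPP. The inhibitor was preincubated, followed by activity-based probe labeling. Loss of probe labeling of TgASH1 was scored across inhibitor concentrations.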

In experiment [9] the target is T2, Acyl-protein thioesterase 2. Put plainly: Inhibition of APT2 (unknown origin) by enzyme kinetic assay.

Bounds are passed on as bounds.

One may read the IC50 as the point on the concentration scale where inhibition reaches its midpoint. A low value points to greater potency in that assay. By Ki is commonly meant the equilibrium dissociation constant of an inhibitor or competing ligand from its target. Lower therefore signals higher affinity.

T2 sequence (O95372 whole entry): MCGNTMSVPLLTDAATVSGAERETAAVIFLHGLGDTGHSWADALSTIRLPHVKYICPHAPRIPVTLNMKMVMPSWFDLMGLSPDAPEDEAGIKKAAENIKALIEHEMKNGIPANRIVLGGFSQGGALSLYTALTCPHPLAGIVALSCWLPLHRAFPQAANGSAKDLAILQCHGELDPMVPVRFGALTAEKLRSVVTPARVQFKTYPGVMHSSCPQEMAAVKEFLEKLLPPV
T1 sequence (O75608 whole entry): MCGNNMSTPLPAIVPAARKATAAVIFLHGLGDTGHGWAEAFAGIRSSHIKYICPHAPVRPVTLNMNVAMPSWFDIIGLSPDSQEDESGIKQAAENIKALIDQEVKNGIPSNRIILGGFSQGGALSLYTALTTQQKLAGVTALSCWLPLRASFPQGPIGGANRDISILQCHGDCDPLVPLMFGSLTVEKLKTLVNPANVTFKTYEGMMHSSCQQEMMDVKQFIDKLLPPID

In the case of `CCC1CCCCN1C(=O)n1ncc(C(O)(c2ccccc2)c2ccccc2)n1` (stereo not drawn), the IC50 in [1] is over 10000 nM; in experiment [2], over 10000 nM; in [3] it was under 30 nM.
`CCCCCCCCCC[C@@H]1C(=O)O[C@H]1CCc1ccc(OC)c(OC)c1` [PALMOSTATIN B]: the figures for the IC50 in [4] and in experiment [5] were 37.7 nM and 5.4 nM, respectively. Besides, the Ki in experiment [4] is 34 nM.
With `COc1ccc(N2CCN(C(=O)c3cc4c(s3)-c3ccccc3S(=O)(=O)C4)CC2)cc1`, the Ki was 230 nM in [6] and over 10000 nM in [7].
`CC(C)(C)C1CCN(C(=O)n2ncc(C(O)(c3ccccc3)c3ccccc3)n2)CC1`: the results for the IC50 in experiment [1], in experiment [2] and in experiment [3] were 17 nM, 30 nM and under 30 nM, respectively.
The compound `CCCOc1oc(=O)c2cc(N)ccc2c1Cl` displayed an IC50 in [8] of 1320 nM.
As to `CN(C)CCOB(c1ccccc1)c1ccc(COCc2ccc(B(OCCN(C)C)c3ccccc3)cc2)cc1`, in experiment [9], the affinity, expressed as Ki, was 730 nM.
In the case of `CCCCCCCCCC[C@@H]1C(=O)O[C@H]1CCCCS(=O)(=O)CCCN(C)C`, in experiment [4], the IC50 turned out to be 19.6 nM.
As for `O=C(N1CCCCC1)n1ncc(C(O)(c2ccccc2)c2ccccc2)n1`, the IC50 in experiment [1] is under 30 nM; in experiment [2], 200 nM; in experiment [3], under 30 nM.
Consider `O=C(CN1CCN(C(=O)c2ccco2)CC1)Nc1cc(C(F)(F)F)ccc1Cl`, for which the inhibitory constant (Ki) in experiment [6] was over 10000 nM.

(Values after ChEMBL document CHEMBL3132844, “Acyl protein thioesterase inhibitors as probes of dynamic S-palmitoylation” (Medchemcomm, 2014).)
